The results in this text go back to ChEMBL document CHEMBL4840310, “Discovery of novel 2,3,5-trisubstituted pyridine analogs as potent inhibitors of IL-1β via modulation of the p38 MAPK signaling pathway” (Eur J Med Chem, 2021).

A short description of data set [1]: Inhibition of LPS stimulated IL-1beta in human mococyte-derived macrophages cells preincubated for 2 hrs followed by LPS stimulation and measured after 6 hrs by ELISA. In kind it is functional. The note with it: Macrophage. The essentials: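 Human monocyte-derived macrophages stimulated with LPS; IL-1β secretion measured over 10 concentrations per compound, N = 2, to compute individual IC50 values; dexamethasone run in parallel as reference. Z-score reported.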

Data set [2] has as its system Macrophage. As to the kind of experiment: Inhibition of LPS stimulated IL-8 in human mococyte-derived macrophages cells at 1 uM preincubated for 2 hrs followed by LPS stimulation and measured after 6 hrs by ELISA. The class given is functional. As to conditions: time 8.0 hrs.
Data set [3] in a line: Half life in Wistar rat 65 mg/kg, po administered as single dose. The class given is ADME, organism-based. The note with it: in vivo. The essentials:
(§1)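 Female Wistar rats, 8 weeks old, given a single oral 65 mg/kg dose in PEG400/Kolliphor HS 15 (70/30 v/v); plasma drug levels sampled over time (N = 9). Tmax taken from the curve; two-compartment fit with first-order terminal elimination gave distribution and elimination half-lives.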

A short description of data set [4]: Elimination half life in Wistar rat 65 mg/kg, po administered as single dose. The class given is ADME, organism-based. The note with it: in vivo, read-out: beta t1/2 (converted). In a few lines: as §1
The subject of data set [5] is Macrophage. As to the kind of experiment: Inhibition of LPS stimulated GM-CSF in human mococyte-derived macrophages cells at 1 uM preincubated for 2 hrs followed by LPS stimulation and measured after 6 hrs by ELISA. The class given is functional. As to conditions: time 8.0 hrs.
The subject of data set [6] is Mus musculus. As to the kind of experiment: Anti-inflammatory activity in Balb/c mouse assessed as inhibition of stimulated IL-1beta secretion in plasma at 10 mg/kg, po after 4 hrs by ELISA. In kind it is functional, organism-based. The essentials: (§2)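 Male BALB/c mice dosed orally with 10 or 20 mg/kg compound (DMSO stock, then 5% TPGS in PBS), vehicle controls. LPS O111:B4 0.33 mg/kg i.p. in saline given 2 h after treatment. Blood drawn retro-orbitally into heparin tubes 4 h post-LPS; plasma IL-1β by ELISA read at 450 nm.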

The test system of data set [7] is Macrophage. As to the kind of experiment: Inhibition of LPS stimulated IL-6 in human mococyte-derived macrophages cells at 1 uM preincubated for 2 hrs followed by LPS stimulation and measured after 6 hrs by ELISA. The class given is functional. The note with it: time 8.0 hrs.
For data set [8], the system named is Mus musculus. In words: Anti-inflammatory activity in Balb/c mouse assessed as inhibition of stimulated IL-1beta secretion in plasma at 20 mg/kg, po after 4 hrs by ELISA. The class given is functional, organism-based. In a few lines: as §2
Data set [9] deals with Mus musculus. As to the kind of experiment: Anti-inflammatory activity in po dosed Balb/c mouse assessed as inhibition of stimulated IL-1beta secretion in lung after 4 hrs by ELISA. The class given is functional, organism-based. The note with it: dose 10-20 mg/kg.
Data set [10] is described as follows: Tmax in Wistar rat at 65 mg/kg, po administered as single dose. The class given is ADME, organism-based. The note with it: in vivo. The essentials: as §1
The subject of data set [11] is Mus musculus. As to the kind of experiment: Anti-inflammatory activity in po dosed Balb/c mouse assessed as inhibition of stimulated IL-1beta secretion in brain after 4 hrs by ELISA. In kind it is functional, organism-based. The note with it: dose 10-20 mg/kg.
For data set [12], the system named is Mus musculus. As to the kind of experiment: Anti-inflammatory activity in po dosed Balb/c mouse assessed as inhibition of stimulated IL-1beta secretion in liver after 4 hrs by ELISA. The class given is functional, organism-based. As to conditions: dose 10-20 mg/kg.
The target in data set [13] is T1, Mitogen-activated protein kinase 14 (Homo sapiens, UniProt Q16539). In words: Binding affinity to p38 alpha MAPK (unknown origin) assessed as association constant by surface plasmon resonance imaging.
Data set [14] has as its system Macrophage. In words: Inhibition of LPS stimulated IL-4 in human mococyte-derived macrophages cells at 1 uM preincubated for 2 hrs followed by LPS stimulation and measured after 6 hrs by ELISA. The class given is functional. As to conditions: time 8.0 hrs.
Data set [15] concerns Macrophage. As to the kind of experiment: Inhibition of LPS stimulated IL-2 in human mococyte-derived macrophages cells at 1 uM preincubated for 2 hrs followed by LPS stimulation and measured after 6 hrs by ELISA. The class given is functional. The note with it: time 8.0 hrs.
In data set [16] the target is T1, Mitogen-activated protein kinase 14. In words: Binding affinity to p38 alpha MAPK (unknown origin) assessed as dissociation rate constant by surface plasmon resonance imaging.

Active and inactive are the calls of the source. The calls are words filed in the database; no cut-off is given here.

T1 sequence (Q16539 whole entry): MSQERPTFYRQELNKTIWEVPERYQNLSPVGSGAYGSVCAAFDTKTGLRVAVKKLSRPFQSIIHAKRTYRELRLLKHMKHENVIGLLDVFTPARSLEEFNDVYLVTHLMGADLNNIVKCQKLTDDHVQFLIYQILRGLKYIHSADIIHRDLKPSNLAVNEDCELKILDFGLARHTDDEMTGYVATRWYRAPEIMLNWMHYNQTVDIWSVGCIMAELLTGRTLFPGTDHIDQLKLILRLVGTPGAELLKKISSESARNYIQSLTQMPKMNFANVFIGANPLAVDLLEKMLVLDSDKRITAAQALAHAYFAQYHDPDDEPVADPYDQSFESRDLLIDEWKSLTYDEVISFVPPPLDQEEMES

`CCC(=O)c1ccc(-c2cc(S(=O)(=O)N(C)C)cnc2N2CCC(Oc3ccc(Cl)cc3)CC2)cc1`: the IC50 in data set [1] was > 10 µM.
Take `CCCOc1ccc(Nc2cc(S(=O)(=O)N(C)C)cnc2N2CCC(Oc3ccc(Cl)cc3)CC2)cc1`: the IC50 in data set [1] was > 10 µM.
For `CCOc1ccc(Oc2cc(S(=O)(=O)N(C)C)cnc2N2CCN(Cc3ccc(Cl)nc3)CC2)cc1`, in data set [1], the concentration for half-maximal inhibition (IC50) is > 10 µM.
Consider `CN(C)S(=O)(=O)c1cnc(N2CCC(Oc3ccc(Cl)cc3)CC2)c(Oc2ccc(OCCO)cc2)c1`, for which the IC50 in [1] is > 10 µM.
With `CCOc1ccc(Oc2cc(S(=O)(=O)N(C)C)cnc2N2CCC(Oc3ccc(Cl)cc3)CC2)cc1`, the inhibition entry in the data set with Macrophage [2], in the data set with Macrophage [5], in the data set with Macrophage [7], in the data set with Macrophage [14] and with Macrophage [15] was “Active” each time. Moreover, the half-life is 2.1 h in data set [3] and 9 h in data set [4]. Further, the result with Mus musculus [6] and with Mus musculus [8] was Active. Moreover, the Activity entry in the data set with Mus musculus [9], in the data set with Mus musculus [11] and with Mus musculus [12] was “Dose-Dependent Effect” throughout. Moreover, the Tmax in data set [10] amounted to 1 h. For the same compound, in [13], the Ka is 2.08 10^4/M/s. For the same compound, in data set [1], the midpoint of inhibition, the IC50, lay at 0.028 µM. In addition, the koff in [16] is on record as 2.48 10^-4/s.
The compound `CCOc1ccc(Oc2cc(S(=O)(=O)N(C)C)cnc2N2CCC(Oc3ccc(C(N)=O)nc3)CC2)cc1` returned an IC50 in [1] of 0.337 µM.
Same read-out and setting: the same measure for `CN(C)S(=O)(=O)c1cnc(N2CCC(Oc3ccc(Cl)cc3)CC2)c(Oc2ccc3c(c2)CCO3)c1`: 0.028 µM; for `CCOc1ccc(Nc2cc(S(=O)(=O)N(C)C)cnc2N2CCC(Oc3ccc(Cl)cc3)CC2)cc1`: > 10 µM; for `CCC(=O)c1ccc(Nc2cc(S(=O)(=O)N(C)C)cnc2N2CCC(Oc3ccc(Cl)cc3)CC2)cc1`: > 10 µM.
Regarding `CN(C)S(=O)(=O)c1cnc(N2CCC(Oc3ccc(Cl)cc3)CC2)c(Nc2ccc3oc(CO)cc3c2)c1`, in [1], 0.0128 µM corresponded to half-maximal inhibition (IC50).
As to `CN(C)S(=O)(=O)c1cnc(N2CCC(Oc3ccc(Cl)cc3)CC2)c(Nc2ccc3c(c2)OCO3)c1`, half-maximal inhibition in [1] (IC50) required 0.121 µM.
As to `CCOc1ccc(Oc2cc(S(=O)(=O)N(C)C)cnc2N2CCC(Oc3ccc(Cl)nc3)CC2)cc1`, in [1], inhibition was half-maximal at 4 µM (IC50).
With `CN(C)S(=O)(=O)c1cnc(N2CCC(Oc3ccc(Cl)cc3)CC2)c(-c2ccc3c(c2)CCO3)c1`, half-maximal inhibition in data set [1] (IC50) was put at 0.027 µM.
For `CCOc1ccc(Oc2cc(S(=O)(=O)N(C)C)cnc2N2CCN(Cc3ccc(Cl)cc3)CC2)cc1`, in data set [1], the IC50 is > 10 µM.
In [1], `CCOc1ccc(Oc2cc(S(=O)(=O)N(C)C)cnc2N2CCC(Oc3ccc(Cl)nn3)CC2)cc1` had an IC50 of 1.1 µM.
Same read-out and setting: the same measure for `CN(C)S(=O)(=O)c1cnc(N2CCC(Oc3ccc(Cl)cc3)CC2)c(Nc2ccc3c(c2)CCO3)c1`: 0.029 µM.
